Source: ChEMBL document CHEMBL4152256, “Structure-activity relationship of new antimalarial 1-aryl-3-susbtituted propanol derivatives: Synthesis, preliminary toxicity profiling, parasite life cycle stage studies, target exploration, and targeted delivery” (Eur J Med Chem, 2018)
The source made the active and inactive calls. The calls are words filed in the database; no cut-off is given here.

Legend:
[1] = Drug encapsulation in liposomes assessed as encapsulation efficiency in citrate/phosphate buffered measured after ultracentrifugation using compound addition to preformed liposomes by UV/Vis spectroscopy relative to untreated control; assay type: physicochemical; details: artificial membrane
Method in brief: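 Compound loaded into DSPC:cholesterol:DSPE-PEG2000-Mal:DOPE-Rho (84.5:10:5:0.5) liposomes using a citrate (pH 4.0)/PBS pH gradient. Drug measured by UV/vis after SDS disruption at each step: citrate liposomes, after buffer exchange to PBS (chloroquine added to preformed liposomes here), and after ultracentrifugation. Encapsulation efficiency = % of drug that is encapsulated out of total drug in the sample.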

Plasmodium berghei [2] = assay: Antiplasmodial activity against Plasmodium berghei ANKA infected in mouse assessed as inhibition of parasitemia at 3 mg/kg/day, po for 4 consecutive days starting from 2 hrs post infection by MSF assay relative to control; assay type: functional
Method in brief: (§1)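 Swiss male mice (20 ± 2 g) infected ip with 10^7 P. berghei ANKA parasitized cells (day 0). Five per group dosed orally 2 h after infection and daily on days 0–3. Test compounds at 50 mg/kg/day in water:DMSO; chloroquine diphosphate at 3 mg/kg/day; vehicle controls. Parasitemia measured on day 4 by MSF assay; survival checked daily.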

Plasmodium falciparum [3] = assay: Binding affinity to Plasmodium falciparum GRP94 nucleotide binding domain at 0.5 mM by SYPRO orange dye based DSF analysis
Method in brief: (§2)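 Recombinant P. falciparum Hsp90 or GRP94 nucleotide-binding domain (0.05–0.2 mg/mL, optimized per protein) in 25 mM HEPES pH 7.5, 250 mM NaCl. Compound final concentration was 0.5 mM, with SYPRO Orange at 1:1000. Samples were heated from 18 to 90 °C at 1 °C/min. Tm was taken as the Boltzmann-fit inflection point. ΔTm = Tm with ligand minus Tm without, and shifts beyond ±1 °C were counted significant.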

[4] = (§3) Binding affinity to Plasmodium falciparum GRP94 nucleotide binding domain by SPR analysis
Method in brief: (§4)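 Purified PfHsp90 and PfGRP94 nucleotide-binding domains were amine-coupled to a CM5 chip (3000 and 7000 RU, respectively), with a blank reference surface. Seven compound concentrations (0.4 nM–1 mM) were injected in triplicate at 30 µL/min, 25 °C, in random order. Running buffer: 10 mM HEPES pH 7.4, 150 mM NaCl, 0.005% P20, 1% DMSO, 2 mM MgCl2. Kd came from double-referenced sensorgrams.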

[5] = target: T1, HSP90 (Plasmodium falciparum 3D7) (UniProt Q8IL32); assay: Binding affinity to Plasmodium falciparum HSP90 nucleotide binding domain at 0.5 mM by SYPRO orange dye based DSF analysis; method in brief: as §2
T1 sequence (whole entry): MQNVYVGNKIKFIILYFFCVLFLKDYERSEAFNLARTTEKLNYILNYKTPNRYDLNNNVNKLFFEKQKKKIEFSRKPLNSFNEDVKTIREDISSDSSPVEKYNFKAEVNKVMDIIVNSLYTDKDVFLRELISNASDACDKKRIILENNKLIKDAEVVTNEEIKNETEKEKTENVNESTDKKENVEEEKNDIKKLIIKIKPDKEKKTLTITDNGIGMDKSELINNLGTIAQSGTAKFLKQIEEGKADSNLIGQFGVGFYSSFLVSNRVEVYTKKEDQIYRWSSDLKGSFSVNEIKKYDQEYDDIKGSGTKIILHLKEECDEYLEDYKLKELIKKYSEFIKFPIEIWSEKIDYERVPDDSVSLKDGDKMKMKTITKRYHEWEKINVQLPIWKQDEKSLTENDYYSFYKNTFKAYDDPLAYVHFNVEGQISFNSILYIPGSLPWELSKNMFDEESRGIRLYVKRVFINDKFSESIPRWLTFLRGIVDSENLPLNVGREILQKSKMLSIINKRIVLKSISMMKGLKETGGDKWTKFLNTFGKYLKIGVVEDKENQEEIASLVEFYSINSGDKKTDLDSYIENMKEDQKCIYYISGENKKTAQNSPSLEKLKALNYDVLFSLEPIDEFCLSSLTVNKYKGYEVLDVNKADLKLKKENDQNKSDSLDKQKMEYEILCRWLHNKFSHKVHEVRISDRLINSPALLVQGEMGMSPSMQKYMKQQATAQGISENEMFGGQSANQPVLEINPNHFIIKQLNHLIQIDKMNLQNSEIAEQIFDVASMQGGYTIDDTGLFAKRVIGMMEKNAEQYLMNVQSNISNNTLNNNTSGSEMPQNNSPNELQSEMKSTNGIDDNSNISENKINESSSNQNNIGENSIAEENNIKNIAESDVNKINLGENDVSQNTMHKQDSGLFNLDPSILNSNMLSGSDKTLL

HSP90 = target: T2, HSP90 (Plasmodium falciparum 3D7, UniProt Q8IL32); assay: (§5) Binding affinity to Plasmodium falciparum HSP90 nucleotide binding domain by SPR analysis; method in brief: as §4
T2 sequence (Q8IL32 whole entry): T1 sequence (whole entry)

Plasmodium falciparum [6] = assay: Antiplasmodial activity against multidrug-resistant Plasmodium falciparum FCR-3 by [3H]-hypoxanthine incorporation assay; assay type: functional, organism-based, FCR-3/Gambia
Method in brief: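 Blood-stage P. falciparum 3D7 and FCR-3 were tested by a modified [3H]-hypoxanthine incorporation assay. Chloroquine was the reference in all runs.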

[7] = Selectivity index, ratio of CC50 for human HepG2A16 cells by MTT assay to IC50 for multidrug-resistant Plasmodium falciparum FCR-3; assay type: toxicity
Method in brief: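 HepG2-A16 human hepatoma cells were tested by MTT viability assay to give CC50. Blood-stage activity was measured against the multidrug-resistant P. falciparum FCR-3 strain by [3H]-hypoxanthine incorporation to give IC50. SI = CC50 HepG2 / FCR-3 IC50.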

[8] = Cytotoxicity against human HepG2A16 cells by MTT assay; assay type: cell-based
Method in brief: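 MTT viability assay on HepG2-A16 cells, giving CC50 values.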

Plasmodium falciparum [9] = assay: as §3; method in brief: as §4
Plasmodium berghei [10] = assay: Antiplasmodial activity against GFP-fused Plasmodium berghei sporozoites infected in human HepG2A16 cells treated simultaneously with infection by fluorescence microscopic analysis; assay type: functional, organism-based; details: Plasmodium berghei, HepG2A16; read-out: IC50
Method in brief: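 HepG2-A16 cells (3 × 10^4/well, collagen-coated) infected with PbGFP sporozoites (5 × 10^3 to 1 × 10^4/well) and treated at the same time. Top concentration 10 µg/mL in DMEM, seven serial dilutions. Medium and compound renewed at 3 h and every 24 h. After 40 h at 37 °C: methanol fixation, anti-Plasmodium Hsp70 immunolabeling, Alexa 594 secondary, DAPI; high-content imaging.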

Plasmodium berghei [11] = assay: Antiplasmodial activity against GFP-fused Plasmodium berghei in Anopheles stephensi mosquitoes feeded on blood from infected mouse at 100 mg/kg, ip pretreated for 1.5 hrs followed by blood feeding of mosquito assessed as reduction in infection of mosquito and measured at 8 days post mosquitoes infection by fluorescence microscopic method relative to control; assay type: functional; design: scale not given: the % may be the effect or the level left
Method in brief: (§6)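 Mice (two per group) infected ip with 200 µL PbGFP-infected RBCs (3000 parasites/µL); gametocytes checked at day 4. Compound given ip at 100 mg/kg in DMSO 1.5 h before A. stephensi fed 1 h on mice at 1% gametocytaemia. Untreated and DMSO-treated mice as controls. After 8 days, 30 mosquitoes per group dissected; midgut oocysts counted by fluorescence microscopy; inhibition relative to control oocyst numbers (100%).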

[12] = Selectivity index, ratio of CC50 for human HepG2A16 cells to IC50 for GFP-fused Plasmodium berghei sporozoites infected in human HepG2A16 cells; assay type: toxicity, cell-based; details: read-out: Ratio CC50/IC50
Method in brief: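 HepG2-A16 cells were grown at 3 × 10^4 per well on collagen and infected with GFP P. berghei sporozoites (5 × 10^3 to 1 × 10^4 per well) from A. stephensi salivary glands. Compounds were added at infection, from 10 µg/mL top plus seven serial dilutions, and refreshed at 3 h and then every 24 h. After 40 h at 37 °C, EEFs were methanol-fixed, anti-Hsp70 immunolabelled and counted by high-content imaging. SI = HepG2 CC50 / liver-stage IC50.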

[13] = Selectivity index, ratio of CC50 for human primary hepatocytes to IC50 for Plasmodium falciparum FCR-3 sporozoites infected in human primary hepatocytes; assay type: toxicity, cell-based; details: read-out: Ratio CC50/IC50
Method in brief: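 Primary human hepatocytes were plated at 8 × 10^4 per well on collagen and infected with P. falciparum sporozoites (2.5 × 10^4 per well). Compounds were given at infection from 10 µg/mL plus seven dilutions, refreshed every 24 h, for 8 days. EEFs were read by Hsp70 immunostaining. […] Two independent experiments were run.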

Plasmodium berghei [14] = assay: Antiplasmodial activity against GFP-fused Plasmodium berghei in Anopheles stephensi mosquitoes feeded on blood from infected mouse at 100 mg/kg, ip pretreated for 1.5 hrs followed by blood feeding of mosquito assessed as reduction in number of oocysts in mosquito midgut and measured at 8 days post mosquitoes infection by fluorescence microscopic method relative to control; assay type: functional; design: scale not given: the % may be the effect or the level left; method in brief: as §6
Plasmodium falciparum [15] = assay: Antiplasmodial activity against Plasmodium falciparum FCR-3 sporozoites infected in human primary hepatocytes treated simultaneously with infection by DAPI staining based HCS analysis; assay type: functional, organism-based, FCR-3/Gambia; details: Plasmodium falciparum, FCR-3/Gambia; read-out: IC50
[16] = Cytotoxicity against human primary hepatocytes after 48 hrs by MTT assay; assay type: cell-based, Hepatocyte
Method in brief: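 Primary human hepatocytes seeded at 2 × 10^5/well and grown 24 h at 37 °C, 5% CO2. Compound dilutions added in triplicate for 48 h. MTT (2 mg/mL) added for 4 h, then DMSO for 20 min; absorbance read at 550 nm. Untreated and diluent controls included; CC50 calculated.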

[17] = target: T1, HSP90 (Plasmodium falciparum 3D7); assay: as §5; method in brief: as §4
Plasmodium berghei [18] = assay: Antiplasmodial activity against Plasmodium berghei ANKA infected in mouse assessed as mouse survival time at 3 mg/kg/day, po for 4 consecutive days starting from 2 hrs post infection by MSF assay; assay type: functional
Method in brief: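 Swiss male mice (20 ± 2 g) infected i.p. with 10^7 P. berghei ANKA parasitized cells in 0.1 mL 0.9% saline (day 0). Oral dosing began 2 h post-infection and continued daily on days 0–3, five mice per batch. Test drugs were given at 50 mg/kg/day in water:DMSO and chloroquine diphosphate at 3 mg/kg/day; a vehicle control was included. Survival was checked daily, and parasitemia was read on day 4 by modified MSF assay.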

Plasmodium falciparum [19] = assay: Antiplasmodial activity against multidrug-resistant Plasmodium falciparum C235 after 72 hrs by MSF assay; assay type: functional, organism-based; details: C235, 72 h
Method in brief: (§7)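 D6 and C235 strains from the Walter Reed Army Institute of Research were tested by the Malaria SYBR Green-I fluorescence assay.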

Plasmodium berghei [20] = assay: Antiplasmodial activity against Plasmodium berghei ANKA infected in mouse assessed as inhibition of parasitemia at 50 mg/kg/day, po for 4 consecutive days starting from 2 hrs post infection by MSF assay relative to control; assay type: functional; method in brief: as §1
Plasmodium falciparum [21] = assay: Antiplasmodial activity against Plasmodium falciparum D6 after 72 hrs by MSF assay; assay type: functional, organism-based; details: D6, 72 h; method in brief: as §7
Plasmodium berghei [22] = assay: Antiplasmodial activity against Plasmodium berghei ANKA infected in Swiss mouse assessed as reduction in parasitemia at 50 mg/kg/day, po for 4 consecutive days by Giemsa staining based assay relative to control; assay type: functional; design: scale not given: the % may be the effect or the level left
[23] = Selectivity index, ratio of GI50 for African green monkey vero cells to IC50 for multidrug-resistant Plasmodium falciparum FCR-3; assay type: toxicity; details: read-out: Selectivity Index
[24] = Plasmodium falciparum, FCR-3/Gambia, 3 h

SMILES | Activity (Plasmodium falciparum [3]) | Activity [5] | CC50 ([8]; HepG2A16 cells) [µM] | IC50 (Plasmodium berghei [10]) [µM] | selectivity ratio [12] | selectivity ratio [13] | IC50 (Plasmodium falciparum [15]) [µM] | CC50 at 48 h [16] [µM] | also measured
CCN(CC)CCCC(C)Nc1ccnc2cc(Cl)ccc12.O=P(O)(O)O.O=P(O)(O)O (stereo unspecified) [CHLOROQUINE PHOSPHATE] | – | – | – | – | – | – | – | – | Activity [1]: 95.8%; inhibition in vivo at 3 mg/kg/day (Plasmodium berghei [2]): 88.5%
OC(CN1CCN(Cc2ccccc2)CC1)Cn1c2ccc(Cl)cc2c2cc(Cl)ccc21 (stereo unspecified) | inactive | inactive | – | – | – | – | – | – | Kd [4]: 0.017 µM; Kd (HSP90): 0.027 µM
O=[N+]([O-])c1ccc(N2CCC(NCCC(O)c3ccc(F)cc3)CC2)c(C(F)(F)F)c1 (stereo unspecified) | inactive | inactive | 10.4 | 18.2 | 0.6 | 11.4 | 1.71 | 19.5 | IC50 (Plasmodium falciparum [6]; [24]): 0.48 µM; selectivity ratio ([7]; HepG2A16 cells, read-out: Ratio CC50/IC50): 22; Activity (Plasmodium falciparum [9]): inactive; Activity (Plasmodium berghei [11]): 24%; Activity (Plasmodium berghei [14]): 70%; Activity [17]: inactive
COc1cc(NC(C)CCCN)c2ncccc2c1 (stereo unspecified) [PRIMAQUINE] | – | – | 120 | 3.65 | 32.9 | 135 | 0.4 | 54 | IC50 (Plasmodium falciparum [6]; [24]): 1.18 µM
CCN(CC)CCCC(C)Nc1ccnc2cc(Cl)ccc12 (stereo unspecified) [CHLOROQUINE] | – | – | 137 | – | – | – | – | – | MSD (Plasmodium berghei [18]): 11 days
CC(C)NCC(O)Cn1c2ccc(Cl)cc2c2cc(Cl)ccc21 (stereo unspecified) | inactive | inactive | – | – | – | – | – | – | Kd [4]: 4480 µM; Kd (HSP90): 0.007 µM
O=[N+]([O-])c1ccc(N2CCC(NCCC(O)c3ccc(F)c4ccccc34)CC2)c(C(F)(F)F)c1 (stereo in doubt; 8) | – | – | – | 12.1 | 0.5 | 7.3 | 1.79 | 13.1 | IC50 (Plasmodium falciparum [6]): 0.15 µM; Ratio CC50/IC50 [7]: 38; IC50 (Plasmodium falciparum [19]): 0.13 µM; CC50 [8]: 5.7 µM; inhibition in vivo at 50 mg/kg/day (Plasmodium berghei [20]): 96.4%; IC50 (Plasmodium falciparum [21]): 0.11 µM; Activity (Plasmodium berghei [22]): 98%; selectivity ratio [23]: 37
